According to the EternaBench riboswitch data:

Test system: MS2 coat protein
Experiment: apparent Kd, MS2 coat protein; higher = weaker binding; RNA-MaP array; FMN 200 µM where present
Procedure, shortened: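 Green signal from SNAP-549-labelled MS2 coat protein was normalised to red-channel RNA signal and to the median Fmax of control clusters. The protein was titrated from 0.7 or 1.5 nM, doubling to 3 µM, without and then with constant ligand, over designs transcribed by stalled E. coli RNA polymerase on Illumina sequencing-chip clusters, in 100 mM Tris-HCl pH 7.5, 80 mM KCl, 4 mM MgCl2, BSA, DTT, yeast tRNA and Tween-20. The apparent Kd is the median of filtered per-cluster binding-curve fits.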

[1] = designed as: ON switch for flavin mononucleotide, no ligand
[2] = ligand present: flavin mononucleotide, designed as: ON switch for flavin mononucleotide
[3] = designed as: OFF switch for flavin mononucleotide, no ligand
[4] = ligand present: flavin mononucleotide, designed as: OFF switch for flavin mononucleotide

Sequence	apparent Kd [1]	apparent Kd [2]	apparent Kd [3]	apparent Kd [4]
CGGACAAUGCCCGAGACAUGAGGAUCACCCAUGUUAGCAGCACAGGAUAUCAUGUUUUGUAAAGGUGAGAAGGGUGAUUGCAUC	102 nM	68.2 nM		
CGGUAUAUGAAGGGCGAAAGCCCACAUGAGGAUCACCCAUGUAGAAGGCGGGCCGCAACGCGGCCCGAGGAUAUACAAUAUACA			6.5 nM	12.4 nM
AGGCAGCUACAUGAGGAUCACCCAUGUCUGUUUGGAUCUUCCAGAAGGCACGUAAAAUCGGUGGGUGAGGAUAUGGUAGGUCCC	30.9 nM	9.91 nM		
CUCUCUCAUCGAGGAUAUCGAACUUCCACCCUUCGAGAAGGCGACAUGAGGAUCACCCAUGUAAGGAGGACACUCACUCACACA			22.6 nM	20.9 nM
GAAAUGAUGAUAGGAUAUCCACAGACAUGAGGAUCACCCAUGUUUAUGGGACGAAUCCUUGUGCAGGAGAAGGAUCGUCACUAU			64.7 nM	39.5 nM
CUCUUGUUAGGAUAUCAAACUGGCGGCGGAGCCGGCAGUAGUGAGAAGGGACAUGAGGAUCACCCAUGUAAGAA			81.9 nM	155 nM
GGUACUCAAAGAGUACGGAGUCGAACAUGAGGAUCACCCAUGUAGGAUAUGCUAUUCUUGAAGUUGCAGAAGGACAUGUGCAGC			10.9 nM	11.1 nM
CUUCGGGCAGGAUAUGCUGUUUGUGACAUGAGGAUCACCCAUGUGAUGCAGUUUGGGUGUGCAGAAGGGCCUGAGU			54.6 nM	67.2 nM
UAUAUGUCAGGAUAUCGAUUGGAAUGGAAUUUAGUUUUGGUCGAGAAGGGACAUGAGGAUCACCCAUGUUCCUC			30.9 nM	134 nM
AGAAACUACGAGAAGGACAUGUGAACCUUCAAUUACAUGAGGAUCACCCAUGUAGGAUAUCGUAGUUUCAGGAUCGUGAGAUCA			16.7 nM	115 nM
UUACUCAUGUAAGGAUAUGCAGCCGUUUCGGCUGCAGAAGGUACUAUAAUACAUGAGGAUCACCCAUGUCUCUAUUAUUUAGUG	52.8 nM	87.5 nM		
GCGAUUUUGUAGAAGGUACGUGAUAAGACAAAGUAAGGAUAUACUGACAUGAGGAUCACCCAUGUAUAAAUAGUUAACAGUCGC	18.5 nM	11.7 nM		
AGAAAUAAAAAUGAGGAUAUGCAAAAGAAAACAUGAGGAUCACCCAUGUAAAAGAAAAUAAAUGGGCAGAAGGCAUGAAAUAAAGA	136 nM	44.9 nM		
AUCCGACAUGAGGAUCACCCAUGUCAGGAUAUGGACUGACACCGAAAGGAUGGAGGAACCAGAAGGGACUGGGC			32.5 nM	47.8 nM
GAAGUUGGUAGGCCCUCGGAACAUGAGGAUCACCCAUGUAAGGAGGAUAUGCCCGGUACCCGCUGGCAGAAGGCCUUAUAAGAA			11.1 nM	68.8 nM
CGUGGUUGGGAGGAUAUGCACGUGAACGCUAUUGUAGAAGGUCCGACAUGAGGAUCACCCAUGUAGGUGUCACG			168 nM	147 nM
AACUACUCUGUGAGGAUAUGCGAUCGUUGAUCAAAGCAGAAGGCACAUGAGGAUCACCCAUGUUCCUACGAGGG			29.3 nM	73.1 nM
AACAGUACAGGAUAUACAUGAGGAUCACCCAUGUGAGAAUUAAGUGGCGUACCACUAAGUAGAAGGGUACUGGA			51.6 nM	151 nM
ACAAGAUCAGGAUAUACAUGAGGAUCACCCAUGUAUAUCCAAAAAGGGCUUUCUACAUGUAGAAGGGAUCUUGU			13.4 nM	13.1 nM

Sequence	apparent Kd [1]	apparent Kd [2]	apparent Kd [3]	apparent Kd [4]
CCCGGACAUGAGGAUCACCCAUGUUAGGAUAUCUAGAGGAUCUAAACCGAAUAGAUCCAGAGAAGGGAUGUGGG				46.5 nM
UGAUCCGUGUAGGAUAUCUGUUGGCCGCCGACUGGAGAAGGGCACACAUGAGGAUCACCCAUGUGUGGGCAUAA			17.8 nM	19.6 nM
GUGUAGACAGGAUAUGCUUUGAGCAUAUGAGAGUAUGCUCGACAUGAGGAUCACCCAUGUAGAAGGGUCUACAC			12.1 nM	12.9 nM
GGUUGUCAUAGUCAUCCUUUCCGUACAUGAGGAUCACCCAUGUAGGAUAUGCUACUCACGGUGUGGCAGAAGGGCGUGUGUCUU			17.9 nM	19.9 nM
AAAAAGUCAGGAUAUACAUGAGGAUCACCCAUGUAGCAUACGAAAAAGAGUGUGCAGUGUAGAAGGGACAAAAA			27.1 nM	25.7 nM
AAAAAACAUGAGGAUCACCCAUGUCAGGAUAUCAUAAAAAAAAAAAAAAAAAAAAAAGUGAGAAGGGACAAAAA			91.7 nM	71.5 nM
GAAUAAUUGAUCCUUUUUUAUUACAUGAGGAUCACCCAUGUGCAGGAUAUCGAUUGUUUUAGUUUCGAGAAGGGCAAGAACUGU			219 nM	255 nM
AAGCGCUACAUGAGGAUCACCCAUGUUCCGAGGCAGAUUUCACAGGAUAUCCCAAUUGGCCCAAGGGAGAAGGGUGAUGGCCAA	79.1 nM	23.6 nM		
CUUUAGUCAGGAUAUACAUGAGGAUCACCCAUGUAAAAUUUUAAUUUAAUUUUAAGGUGUAGAAGGGACCACCC			33.4 nM	29.3 nM
UUGUUAAGGAGAGGAUAUUGACAUGAGGAUCACCCAUGUACAUGGGAGUGUUUACUGAAUUCUUACGAGAAGGCUUACAUAUUU			216 nM	102 nM
GGAAACUACGAGAAGGACAUGUGGUCCUUCAGUUACAUGAGGAUCACCCAUGUAGGAUAUCGUAGUUUCAGGAUCGUGAGAUCA			33.2 nM	10.7 nM
GACAUGAGGAUCACCCAUGUCCAACCAGAAGGCCAGGAAUCGGACCCGAGUAUCGGGUUCGAGAUGGAGGAUAUGGGCGCCGAA	75.1 nM	33.7 nM		
ACGAUUCACUCAGGAUAUGUAUCACCUCGUUACCAACAUGAGGAUCACCCAUGUCCGUGGCUCGGACAGAAGGGAGAAGAAUCG	733 nM	220 nM		
GUCAGCUCGUGAGGAUAUACAUGAUAGAUCGAUUAAUUAAUUAAUUUAACAUGAGGAUCACCCAUGUAGAAGGCACGAGCUGAC			51.7 nM	46.7 nM
UGGUGUGAAUAGGAUAUGAACUCUGCCAGGAUAUCAGAAGGGUUUACAUGAGGAUCACCCAUGUCAUCCACUGC			18.8 nM	18.9 nM
AGCUAGAGAGGAUAUACGUAGGAAAAAAAAGUCUGAUCCCUACAUGAGGAUCACCCAUGUAGAAGGCUCUGGCA			91.5 nM	81.8 nM
UGGAUCAUCGGAGGAUAUCAUGUAAAUACAUGAGGAUCACCCAUGUCGUACGAGAGUACGGAGAUUGAGAAGGCCGAUGAUCCU	24.6 nM	15.4 nM		
UGUCCAUAGCAGAAGGACAUAAAUACAUGACCAAACAUGAGGAUCACCCAUGUAGGAUAUGCUAUGGACUAAGAGCGAAAGCUC			6.6 nM	9.31 nM
